In ChEMBL document CHEMBL1142312, “Anti-Plasmodium activity of tetrazolium salts” (Bioorg Med Chem, 2008):
Where “and” joins values, the source holds several entries; their conditions need not be identical. Equal values may be shown once.

Tests used:
[1] = Inhibition of glutathione reduction of nitrotetrazolium blue chloride
[2] = (§1) Toxicity in CHO cells; format: cell-based, Cricetulus griseus; settings: Chinese hamster (Cricetulus griseus), CHO cells
Outline: (§2)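 CHO cells grown to 50% confluency in RPMI-1640 with 10% fetal calf serum, 25 mM Hepes and gentamicin. Serial dilutions made from a 10 mg/mL DMSO stock; DMSO-only controls. After 48 h, MTT (10 mg/mL in medium) added for 1 h, then DMSO added and absorbance read at 650 nm. IC50 by non-linear regression of dose–response; mean ± SE of four determinations.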

Plasmodium falciparum = assay: Antimalarial activity against Plasmodium falciparum in LDH reporter assay; format: functional, organism-based
Outline: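 P. falciparum line ItG cultured in O+ human erythrocytes in RPMI-1640 with 10% human serum and 50 μM hypoxanthine. Twofold serial dilutions from 10 mg/mL DMSO stock, 2% hematocrit, 2% parasitemia. Incubated 72 h at 37 °C under 95% N2/3% CO2/2% O2. Parasite LDH assay read at 650 nm after 1 h. IC50 by non-linear regression, mean ± SE of four determinations.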

[3] = Ratio of IC50 for CHO cells to IC50 for Plasmodium falciparum; format: functional
CHO = assay: as §1; format: cell-based, Cricetulus griseus; settings: cho
Outline: as §2

O=S(=O)(O)c1cc(N=C=S)ccc1/C=C/c1ccc(N=C=S)cc1S(=O)(=O)O
IC50 [1]: 31 µM

CC(=O)Nc1ccc(/C=C/c2ccc(N=C=S)cc2S(=O)(=O)O)c(S(=O)(=O)O)c1
IC50 [1]: 2.7 µM

[Cl-].c1ccc(-c2ccc(-n3nc(-c4cccc5ccccc45)n[n+]3-c3ccccc3)cc2)cc1
IC50 [2]: 9 µM | IC50 (Plasmodium falciparum; Plasmodium falciparum): 2.9 µM | Ratio IC50 [3]: 3.1

[Cl-].c1ccc(-c2ccc(-c3nn(-c4ccccc4)[n+](-c4ccccc4)n3)cc2)cc1
IC50 [2]: 7 µM | IC50 (Plasmodium falciparum; Plasmodium falciparum): 0.23 µM | Ratio IC50 [3]: 30.4

[Cl-].c1ccc(COc2ccc(-c3nn(-c4ccccc4)[n+](-c4ccccc4)n3)cc2)cc1
IC50 [2]: 4.2 µM | IC50 (Plasmodium falciparum; Plasmodium falciparum): 0.103 µM | Ratio IC50 [3]: 40.8

[Cl-].c1ccc(-n2nc(-c3cccc4ccccc34)n[n+]2-c2ccccc2)cc1
IC50 [2]: 2.4 µM | IC50 (Plasmodium falciparum; Plasmodium falciparum): 0.35 µM | Ratio IC50 [3]: 6.9

O=[N+]([O-])c1ccc(-[n+]2nc(-c3ccc(OCc4ccccc4)cc3)nn2-c2ccccc2)cc1.[Cl-]
IC50 [2]: 4.4 µM | IC50 (Plasmodium falciparum; Plasmodium falciparum): 9 µM | Ratio IC50 [3]: 0.5

COc1ccc(-c2nn(-c3ccccc3)[n+](-c3ccc([N+](=O)[O-])cc3)n2)cc1.[Cl-]
IC50 [2]: 6 µM | IC50 (Plasmodium falciparum; Plasmodium falciparum): 3.7 µM | Ratio IC50 [3]: 1.6

O=[N+]([O-])c1ccc(-[n+]2nc(-c3ccc(Br)cc3)nn2-c2ccccc2)cc1.[Cl-]
IC50 [2]: 7 µM | IC50 (Plasmodium falciparum; Plasmodium falciparum): 10 µM | Ratio IC50 [3]: 0.7

COc1cc(-c2nn(-c3ccccc3)[n+](-c3ccc([N+](=O)[O-])cc3)n2)cc(OC)c1OC(C)=O.[Cl-]
IC50 [2]: 19 µM | IC50 (Plasmodium falciparum; Plasmodium falciparum): 7.3 µM | Ratio IC50 [3]: 2.6

COc1cc(-c2nn(-c3ccccc3)[n+](-c3ccccc3)n2)ccc1OCc1ccccc1.[Cl-]
IC50 [2]: 4.7 µM | IC50 (Plasmodium falciparum; Plasmodium falciparum): 0.26 µM | Ratio IC50 [3]: 18.1

O=[N+]([O-])c1ccc(-[n+]2nc(-c3ccccc3)nn2-c2ccccc2)cc1.[Cl-]
IC50 (CHO): 12 µM | IC50 [2]: 16.2 µM | IC50 (Plasmodium falciparum): 9.1 µM and 4.5 µM | Ratio IC50 [3]: 1.8 and 2.7

O=[N+]([O-])c1ccc(-n2nc(-c3ccccc3)n[n+]2-c2ccc(I)cc2)cc1.[Cl-] [IODONITROTETRAZOLIUM CHLORIDE]
IC50 [2]: 49 µM | IC50 (Plasmodium falciparum; Plasmodium falciparum): 81 µM | Ratio IC50 [3]: 0.6

[Cl-].[Cl-].c1ccc(-c2nn(-c3ccccc3)[n+](-c3ccc(-c4ccc(-[n+]5nc(-c6ccccc6)nn5-c5ccccc5)cc4)cc3)n2)cc1 [NEOTETRAZOLIUM CHLORIDE]
IC50 [2]: 11 µM | IC50 (Plasmodium falciparum; Plasmodium falciparum): 0.35 µM | Ratio IC50 [3]: 31.4

[Cl-].c1ccc(-c2nn(-c3ccccc3)[n+](-c3ccccc3)n2)cc1 [TETRAZOLIUM RED]
IC50 [2]: 71 µM | IC50 (Plasmodium falciparum; Plasmodium falciparum): 0.3 µM | Ratio IC50 [3]: 236.7

[Cl-].c1ccc(-c2nn(-c3ccccc3)[n+](-c3cccc4ccccc34)n2)cc1 [TETRAZOLIUM VIOLET]
IC50 [2]: 15 µM | IC50 (Plasmodium falciparum; Plasmodium falciparum): 0.15 µM | Ratio IC50 [3]: 100
